Drawing on ChEMBL document CHEMBL1151821, “Macrocyclic peptidomimetic beta-secretase (BACE-1) inhibitors with activity in vivo” (Bioorg Med Chem Lett, 2009), this text covers Drug uptake, Kp and concentration for two compounds.

Data set [1] deals with Brain. Briefly: Drug level in APP51/16 transgenic mouse brain expressing human APP at 100 umol/kg, po administered twice at 3 hrs interval measured after 7 hrs of last dose. The note with it: in vivo.
Data set [2] in a line: in vivo. The settings on record: C57BL/6, mouse, brain/plasma, iv, 30 umol/kg.
Data set [3] can be described thus: Drug level in C57BL/6 mouse brain at 30 umol/kg, iv after 5 hrs. Format: ADME, organism-based. The settings on record: read-out: Drug uptake. The procedure, abridged: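 C57BL/6 mice, single i.v. dose of 30 µmol/kg. Compound levels in brain and plasma followed over 5 h; brain:plasma ratio from 5 min to 5 h.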
Data set [4] has as its system Brain. Briefly: Drug level in APP51/16 transgenic mouse brain expressing human APP at 30 umol/kg, iv administered twice at 2 hrs interval measured after 3 hrs of last dose. The note with it: in vivo.
The test system of data set [5] is Brain. Put plainly: Drug level in APP51/16 transgenic mouse brain expressing human APP at 30 umol/kg, iv after 5 hrs. Format: ADME, organism-based. The settings on record: in vivo. The gist of the method:
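Single i.v. dose of 30 µmol/kg in APP51/16 transgenic mice (human APP, brain-specific promoter), sacrificed 5 h after dosing. Compound level measured in brain.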

Data set [6] in a line: in vivo. The settings on record: C57BL/6, mouse, brain/plasma, iv, 30 umol/kg. The source holds these as a separate data set.

Structures are written as SMILES.

Broadly, the Kp is tissue or fluid exposure divided by exposure in the circulation.

The compound `CC(C)c1ccc2c(c1)[C@@H](NC[C@@H](O)[C@@H]1C[C@H](C)CCCCCCCCC(=O)N(C)[C@@H](C)C(=O)N1)CC(C)(C)O2` came in with a Drug uptake in the data set with Brain [1] of 1.5 µmol/kg.
For the compound `CC(C)c1cccc(CNC[C@@H](O)[C@@H]2C[C@H](C)CCCCCCCCC(=O)N(C)[C@@H](C)C(=O)N2)c1`, the Kp at 5 min in “in vivo [2]” is 1.5. Moreover, the concentration at 5 h in data set [3] is greater than 1000 nM. Also, the results for the Drug uptake in the data set on Brain [4] and with Brain [5] were 4.3 µmol/kg and 1.3 µmol/kg, respectively. This compound also came in with a Kp at 5 h in the data set “in vivo [6]” of 4.
